In paper PMC10586521 (Journal of medicinal chemistry, 2023):

Assays:
Format in all cases: cell-based
[1] = test system: HCT116 colorectal carcinoma cells; test: MTS cell viability / cell growth inhibition assay in HCT116 cells; settings: for fold less effective (GI50) compared to 17S-FD-895 / fold loss in cell growth inhibitory activity (GI50) compared to 1: HCT116 cells, 72 h; for fold less effective (GI50) compared to 17S-FD-895: comparator printed as 17S-FD-895 (1a); for fold loss in activity: comparator not stated, side chain terminus modification; for fold loss in cell growth inhibitory activity (GI50) compared to 1: relative to FD-895 (1); for GI50: Homo sapiens, HCT-116, 72 h
[2] = test system: PLK-1; test: qRT-PCR splice modulation, PLK-1 exon skipping/expression in HCT116 cells; settings: for PLK-1 expression/splicing: HCT116, 24 h, 100-500 nM; for effect on exon 3 inclusion in PLK-1: HCT116, 4 h, ~20 times GI50
How it was run: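 HCT116 (ATCC, mycoplasma-tested, ≤5 passages) in supplemented McCoy's 5a with 0.5% DMSO, exposed 4 h or 24 h (100, 250, 500 nM); untreated control. Total RNA isolated, 1 μg DNase I-treated, cDNA made; qPCR on 5 ng cDNA with primers for intron retention/exon skipping. Cycling: 95 °C 10 min; 40× (95 °C 30 s, 55 °C 60 s, 72 °C 60 s). 2−ΔΔCT vs GAPDH, untreated set to 1.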

[3] = test system: HCT116 tumor cells; test: qRT-PCR splice modulation, overall profile over the gene panel in HCT116 cells; settings: HCT116, 24 h, 100, 250 and 500 nM
[4] = test system: SF3A1; test: qRT-PCR splice modulation, SF3A1 intron retention in HCT116 cells; settings: for SF3A1 intron 6 retention: HCT116, 4 h, ~20 times GI50, relative to 1; for SF3A1 intron retention: HCT116, 24 h, 100-500 nM, compared to 1
[5] = test system: SF3A3; test: qRT-PCR splice modulation, SF3A3 intron retention in HCT116 cells; settings: HCT116, 24 h, 100-500 nM, compared to 1
How it was run: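 HCT116 cells (ATCC, mycoplasma-tested, ≤5 passages), supplemented McCoy's 5a with 0.5% DMSO, treated 24 h at 100, 250 or 500 nM; untreated cells as control. Total RNA extracted, 1 μg DNase I-treated, converted to cDNA; qPCR on 5 ng cDNA using intron-retention primers, 95 °C 10 min then 40 cycles 95/55/72 °C. Levels by 2−ΔΔCT relative to GAPDH, untreated = 1.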

[6] = test system: DNAJB1; test: qRT-PCR splice modulation, DNAJB1 intron retention in HCT116 cells; settings: for DNAJB1 intron 2 retention: HCT116, 4 h, ~20 times GI50, relative to 1; for DNAJB1 intron retention: HCT116, 24 h, 100-500 nM, compared to 1
[7] = test system: SF3B2; test: qRT-PCR splice modulation, SF3B2 intron retention in HCT116 cells
[8] = test system: SF2; test: qRT-PCR, SF2 RNA expression in HCT116 cells; settings: for down regulation of SF2 expression: HCT116, 4 h, ~20 times GI50; for SF2 expression: HCT116, 24 h, 100-500 nM
[9] = test system: AURKA; test: qRT-PCR splice modulation, AURKA exon skipping/expression in HCT116 cells; settings: HCT116, 24 h, 100-500 nM
[10] = HCT116, 4 h, ~20 times GI50, compared to 1
[11] = HCT116, 24 h, 100-500 nM, compared to 1

CC[C@H](OC)[C@@H](C)[C@H]1O[C@@H]1[C@@H](O)[C@H](C)/C=C/C=C(\C)[C@H]1OC(=O)C[C@H](O)CC[C@@](C)(O)[C@H](OC(C)=O)/C=C/[C@@H]1C [Compound 1h, 7R,17S-FD-895]
fold less effective (GI50) compared to 17S-FD-895 [1]: 318 fold

CC[C@H](OC)[C@@H](C)[C@@H]1O[C@H]1[C@@H](O)[C@H](C)/C=C/C=C(\C)[C@H]1OC(=O)C[C@H](O)CC[C@@](C)(O)[C@@H](OC(C)=O)/C=C/[C@@H]1C [Compound 1i, 17S,18S,19S-FD-895]
PLK-1 expression/splicing [2]: increased the RNA expression | fold loss in activity [1]: 100 fold | overall splicing activity over the genes tested [3]: drastic reduction in splicing activity | SF3A1 intron 6 retention [4]: more effective than 1

CC[C@H](OC)[C@@H](C)[C@H]1O[C@@H]1[C@@H](O)[C@H](C)/C=C/C=C(\C)[C@H]1OC(=O)C[C@@H](O)CC[C@@](C)(O)[C@@H](OC(C)=O)/C=C/[C@@H]1C [Compound 1g, 3S,17S-FD-895]
PLK-1 expression/splicing [2]: reduced PLK-1 expression | SF3A3 intron retention [5]: comparable intron retention | fold less effective (GI50) compared to 17S-FD-895 [1]: 52 fold | fold loss in cell growth inhibitory activity (GI50) compared to 1 [1]: 75 fold | DNAJB1 intron 2 retention [6]: highest level of intron retention | DNAJB1 intron retention [6]: expected loss in intron retention | SF3B2 intron retention [7, 10]: improved efficacy | SF3B2 intron retention [7, 11]: expected loss in intron retention | down regulation of SF2 expression [8]: highest efficacy | SF2 expression [8]: reduced ability to inhibit SF2 expression | SF3A1 intron retention [4]: expected loss in intron retention

CC[C@H](OC)[C@@H](C)[C@H]1O[C@@H]1[C@H](O)[C@H](C)/C=C/C=C(\C)[C@H]1OC(=O)C[C@H](O)CC[C@@](C)(O)[C@H](OC(C)=O)/C=C/[C@@H]1C [Compound 1b, 7R-FD-895]
effect on exon 3 inclusion in PLK-1 [2]: most potent effect | fold loss in cell growth inhibitory activity (GI50) compared to 1 [1]: 300 fold | overall splicing activity over the genes tested [3]: loss of splicing activity

CC[C@H](OC)[C@@H](C)[C@H]1O[C@@H]1[C@H](OC)[C@H](C)/C=C/C=C(\C)[C@H]1OC(=O)C[C@H](O)CC[C@@](C)(O)[C@@H](OC(C)=O)/C=C/[C@@H]1C [Compound 1e, 17-methoxy-FD-895]
DNAJB1 intron 2 retention [6]: highest level of intron retention | SF3B2 intron retention [7, 10]: improved efficacy | overall splicing activity over the genes tested [3]: comparable or slightly reduced splice modulatory activity | SF3A1 intron 6 retention [4]: more effective than 1

CC[C@H](OC)[C@@H](C)[C@H]1O[C@@H]1[C@H](O)[C@H](C)/C=C/C=C(\C)[C@H]1OC(=O)C[C@@H](O)CC[C@@](C)(O)[C@@H](OC(C)=O)/C=C/[C@@H]1C [Compound 1a, 3S-FD-895]
effect on exon 3 inclusion in PLK-1 [2]: most potent effect | GI50 [1]: < 10 nM | DNAJB1 intron 2 retention [6]: highest level of intron retention | SF3B2 intron retention [7, 10]: improved efficacy | SF3A1 intron 6 retention [4]: more effective than 1

CC[C@@H](OC)[C@H](C)[C@H]1O[C@@H]1[C@@H](O)[C@H](C)/C=C/C=C(\C)[C@H]1OC(=O)C[C@H](O)CC[C@@](C)(O)[C@@H](OC(C)=O)/C=C/[C@@H]1C [Compound 1j, 17S,20S,21R-FD-895]
fold loss in activity [1]: 100 fold | AURKA expression [9]: reducing the expression of AURKA at 500 nM | overall splicing activity over the genes tested [3]: splicing profile comparable to 1i | SF3A1 intron 6 retention [4]: more effective than 1

CC[C@H](OC)[C@@H](C)[C@H]1O[C@@H]1[C@H](O)[C@H](C)/C=C/C=C(\C)[C@H]1OC(=O)C[C@H](O)CC[C@@](C)(O)[C@@H](OC(C)=O)/C=C/[C@@H]1C [Compound 1, FD-895]
PLK-1 expression/splicing [2]: weak efficacy | GI50 [1]: < 10 nM | down regulation of SF2 expression [8]: highest efficacy | SF2 expression [8]: weak efficacy | overall splicing activity over the genes tested [3]: altered the splicing of nearly all genes tested

CC[C@H](OC)[C@@H](C)[C@H]1O[C@@H]1[C@H](O)[C@H](C)/C=C/C=C(\C)[C@@H]1OC(=O)C[C@H](O)CC[C@@](C)(O)[C@@H](OC(C)=O)/C=C/[C@H]1C [Compound 1c, 10R,11R-FD-895]
fold loss in cell growth inhibitory activity (GI50) compared to 1 [1]: 21,700 fold

CC[C@H](OC)[C@@H](C)[C@H]1O[C@@H]1[C@@H](O)[C@H](C)/C=C/C=C(\C)[C@H]1OC(=O)C[C@H](O)CC[C@@](C)(O)[C@@H](OC(C)=O)/C=C/[C@@H]1C [Compound 1d, 17S-FD-895]
PLK-1 expression/splicing [2]: decreased effect | GI50 [1]: < 10 nM | DNAJB1 intron retention [6]: decreased level of intron retention | SF3B2 intron retention [7, 11]: dose dependent-increase intron retention | SF2 expression [8]: decreased effect | SF3A1 intron retention [4]: dose dependent-increase intron retention

CC[C@H](OC)[C@@H](C)[C@H]1O[C@@H]1[C@@H](OC)[C@H](C)/C=C/C=C(\C)[C@H]1OC(=O)C[C@H](O)CC[C@@](C)(O)[C@@H](OC(C)=O)/C=C/[C@@H]1C [Compound 1f, 17-methoxy-17S-FD-895]
fold loss in cell growth inhibitory activity (GI50) compared to 1 [1]: 21 fold | SF3A1 intron 6 retention [4]: more effective than 1
